Most compounds without a hit are left out; they make up all but 3.5% or so of the library.
MrgX1 allo act: human MrgX1 positive allosteric modulation, primary screen; MrgX1-HEK293, Fluo-4 calcium flux, FDSS; active compounds read high; Q96LB2; B-score at 10 µM; actives 0.63% (n = 310,000);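 active means plate-corrected calcium response at least 3 library SD above typical, normal starting fluorescence, not activating the receptor alone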;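 further: compound read alongside a low EC10 to EC30 dose of BAM8-22 agonist; peak minus trough fluorescence over baseline measured at the second addition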
Target sequence (Q96LB2 whole entry, looked up): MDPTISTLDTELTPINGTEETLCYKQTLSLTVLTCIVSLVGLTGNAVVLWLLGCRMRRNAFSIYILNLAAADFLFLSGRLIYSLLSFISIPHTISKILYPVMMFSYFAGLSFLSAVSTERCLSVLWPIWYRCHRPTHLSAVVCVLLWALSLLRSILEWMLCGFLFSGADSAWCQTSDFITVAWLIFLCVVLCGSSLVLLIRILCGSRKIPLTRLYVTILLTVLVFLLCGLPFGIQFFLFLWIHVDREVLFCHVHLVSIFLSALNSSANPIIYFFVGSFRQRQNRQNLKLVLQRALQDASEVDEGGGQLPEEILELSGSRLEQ
MrgX1 antag: human MrgX1 receptor antagonism, primary screen. Q96LB2. MRGX1-HEK293 calcium flux, Fluo-4, BAM8-22 antagonism; active compounds read low. B-score at 10 µM. actives 1.3% (n = 310,000). AID 588676;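 active means calcium-response B-score plate-corrected more than 3 library SD below zero, starting fluorescence within 5 deviations, no agonist response on first addition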;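 further: peak minus trough fluorescence over baseline after final BAM8-22 challenge near maximal dose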
RGS4 pot: potentiators or activators of RGS4. AID 463111. HEK293 M3R/inducible RGS4, carbachol calcium flux Fluo4; active compounds read low. B-score at 10 µM. actives 0.92% (n = 310,000);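 active means B-score of the integrated calcium signal more than 4 SD below the library mean, with starting fluorescence not abnormally high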;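 further: negative B-score means reduced calcium response which marks RGS4 activation or potentiation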
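System: HEK293 FlpIn-TREx cells, stable M3R, doxycycline-inducible RGS4. Timing: overnight RGS4 induction, 30 min dye load 37 °C, 20 min compound RT. Also added: carbachol, ECmax concentration. Measured by: Fluo4 fluorescence kinetic imaging of calcium. Evaluation: integrated calcium ratio converted to B score.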
MrgX1 agonist: activates human MrgX1 receptor signaling. MrgX1-HEK293 cells, Fluo-4 calcium fluorescence, agonist mode; active compounds read high. B-score at 10 µM. actives 0.44% (n = 310,000);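 active means calcium response B-score plate-corrected fluorescence ratio at least 3 library SD, with starting fluorescence B-score inside 5 SD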
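Material: MrgX1-expressing HEK293 cells / Dosing: compound as first of three additions / Incubation: overnight seeding, then 1 h dark dye loading / Signal: Fluo-4 NW calcium fluorescence / Evaluation: B-scored fluorescence response ratio / Benchmarks: positive and negative control wells on each plate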
RGS4 block: inhibitors of human RGS4 | B-score at 10 µM | actives 0.45% (n = 310,000) | HEK293 M3R/RGS4 inducible, Fluo-4 calcium flux; active compounds read high; triggered by carbachol at its EC20;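 active means B-score, a plate-corrected calcium signal, over three deviations above library mean, with baseline fluorescence within five deviations of library mean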;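 further: RGS4 expression induced by doxycycline in cells with stable M3 receptor; B-score is computed from the integrated fluorescence ratio over baseline after carbachol; higher B-score means a larger calcium signal and so more RGS4 inhibition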
Target sequence (P49798 whole entry, looked up): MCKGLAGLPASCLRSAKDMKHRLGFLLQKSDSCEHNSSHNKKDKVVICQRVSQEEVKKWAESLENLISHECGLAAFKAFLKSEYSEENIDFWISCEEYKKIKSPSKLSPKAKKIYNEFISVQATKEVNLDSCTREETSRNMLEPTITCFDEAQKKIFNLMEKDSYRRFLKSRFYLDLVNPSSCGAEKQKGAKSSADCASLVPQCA
MrgX1 ant reconf: human MrgX1 receptor antagonism, re-confirmation screen; MrgX1-HEK293, BAM8-22 calcium flux, Fluo-4; active compounds read low; shares compounds with MrgX1 antag; actives 19% (n = 2,300); remaining BAM8-22 calcium response % of control (active compounds read low), % at 10 µM;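 active means remaining agonist calcium response no higher than 100% minus 3 SD of agonist-only control wells, with starting fluorescence near control levels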;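 further: agonist BAM8-22 given at a near maximal EC90 to ECmax level; peak minus minimum fluorescence divided by baseline after agonist addition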
HEK293 Ca flux: activity in parental HEK293 cells lacking MrgX1; shares compounds with MrgX1 antag; Fluo-4 calcium fluorescence, FDSS; fluorescence ratio F(max-min)/F0 at 10 µM; actives 2% (n = 4,000); AID 624111;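 active means duplicate-averaged calcium fluorescence ratio at least three times the standard deviation of buffer wells, a nonspecific response in parental cells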
HEK293 Ca counter: activity in parental HEK293 cells without MrgX1; actives 0.4% (n = 4,000); parental HEK293 calcium flux, Fluo-4 fluorescence ratio; active compounds read high; shares compounds with MrgX1 antag; fluorescence ratio F(max-min)/F0 at 10 µM;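 active means calcium fluorescence ratio, averaged over duplicates, at least 3 SD of the buffer-well ratio, meaning a nonspecific response in receptor-free cells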;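 further: untransfected parental HEK293 lacking MrgX1 used as counterscreen for MrgX1 allosteric activators; fluorescence change taken during the second addition on a kinetic imager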
HEK293 Ca cntr2: counter-screen for MrgX1 activators: effect in parental HEK293 cells | shares compounds with MrgX1 antag | Fluo-4 calcium fluorescence (FDSS); active compounds read high | fluorescence ratio F(max-min)/F0 at 10 µM | actives 8.7% (n = 4,000) | AID 624115;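 active means calcium fluorescence ratio at least three times the spread of buffer wells, meaning a non-specific response in parental cells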
Of the large screens only hits and unclear results are named; the others gave an inactive call (follow-up assays come after a bar, where shown).

CC(=O)c1ccc(NC(=O)Nc2ccncc2)cc1	MrgX1 antag -6.75 | MrgX1 ant reconf 81.7% | HEK293 Ca flux inactive | HEK293 Ca counter inactive | HEK293 Ca cntr2 inactive
CC(C)(C)OC(=O)NCCCC[C@@H](C(=O)NCCCCCCCCCCC(=O)N1CCN(C(=O)OC(C)(C)C)CC1)n1cc(CCO)nn1	none (no result: RGS4 pot, RGS4 block)
O=C(O)c1ccc(-n2c(=O)c3ccccc3c3ccccc3c2=O)cc1	MrgX1 antag -6.3 | MrgX1 ant reconf inactive | HEK293 Ca flux inactive | HEK293 Ca counter inactive | HEK293 Ca cntr2 inactive
CCOc1ccc(C(=O)N(Cc2ccccc2)c2cccc(C)c2)cc1OC	none
CC1=C(C(=O)OCc2ccccc2)C(c2ccc(Cl)cc2)NC(=O)N1CCCC(=O)O (stereo not given)	none
CC(=O)O[C@]1(C(C)=O)CC[C@H]2[C@@H]3C=CC4=CC(=O)C=C[C@]4(C)[C@H]3CC[C@@]21C	none
OCCOCCn1c(C(CO)Nc2nc(-c3ccccc3Br)cs2)nc2ccccc21 (stereo not given)	none
C=CCN1C(=O)c2cccc3c(Br)ccc(c23)C1=O	MrgX1 antag -7.6 | MrgX1 ant reconf inactive | HEK293 Ca flux inactive | HEK293 Ca counter inactive | HEK293 Ca cntr2 inactive
O=C(CCSc1ccccc1)NC1CCCC1	MrgX1 antag -8.8 | MrgX1 ant reconf inactive | HEK293 Ca flux inactive | HEK293 Ca counter inactive | HEK293 Ca cntr2 inactive
COc1ccc(S(=O)(=O)Nc2nc3ccccc3nc2Nc2ccc3c(c2)OCO3)cc1	MrgX1 antag -5.1 | MrgX1 ant reconf inactive | HEK293 Ca flux inactive | HEK293 Ca counter inactive | HEK293 Ca cntr2 inactive
CSc1ccccc1OCc1cc(C(=O)NC2CCc3ccccc32)no1 (stereo not given)	none
COc1ccc(NC(=O)C(=O)NCC(=O)Nc2cc(OC)ccc2OC)cc1	none
CC[C@H](C)[C@@H](C(=O)NCCCCCCCCCCC(=O)N1CCNCC1)n1cc(CCCCCN)nn1	none (no result: RGS4 pot, RGS4 block)
CCc1ccc(OC(C)C(=O)Nc2ccc(S(=O)(=O)Nc3nccs3)cc2)cc1 (stereo not given)	MrgX1 antag -6.5 | MrgX1 ant reconf 74% | HEK293 Ca flux inactive | HEK293 Ca counter inactive | HEK293 Ca cntr2 46
CCc1cccc(C)c1NC(=S)NCc1ccc2[nH]c(C)cc2c1	MrgX1 antag -9.1 | MrgX1 ant reconf inactive | HEK293 Ca flux inactive | HEK293 Ca counter inactive | HEK293 Ca cntr2 inactive
Cc1ccc(C(=O)C2=C(O)C(=O)N(Cc3cccnc3)C2c2ccc(Br)cc2)o1 (stereo not given)	MrgX1 antag -11 | MrgX1 ant reconf inactive | HEK293 Ca flux inactive | HEK293 Ca counter inactive | HEK293 Ca cntr2 inactive
Cc1ccc2[nH]c(=O)c(CN(Cc3cccs3)Cc3nnnn3CC3CCCO3)cc2c1 (stereo not given)	none
O=C(NCCS(=O)(=O)N1CCN(c2ccccc2)CC1)c1ccccc1F	none
O=C(NC(=S)Nc1cccc(Cl)c1Cl)C1CC1	none
COc1ccc(/C=C/C(=O)Nc2ccc(OC)cc2[N+](=O)[O-])cc1	none
NCCC(=O)N1c2ccccc2Sc2ccccc21	none
COc1ccc(C2CC(c3c(-c4ccccc4)c4cc(Cl)ccc4[nH]c3=O)=NN2S(C)(=O)=O)cc1 (stereo not given)	none
CCOC(=O)CC1C(=O)NCCN1S(=O)(=O)c1ccc(Cl)cc1Cl (stereo not given)	MrgX1 antag -6.9 | MrgX1 ant reconf inactive | HEK293 Ca flux inactive | HEK293 Ca counter inactive | HEK293 Ca cntr2 inactive
Cc1ccc(NC(=O)C2CCCN(C(=O)NCc3ccccc3)C2)c(C)c1 (stereo not given)	none

Compound activity as filed in PubChem.
